Results as given in ChEMBL document CHEMBL1151979, “Antiallergic potential on RBL-2H3 cells of some phenolic constituents of Zingiber officinale (ginger)” (J Nat Prod, 2009).
Active and inactive are the calls of the source. The calls are words filed in the database; no cut-off is given here.

Tests used:
[1] = Cytotoxicity against rat RBL2H3 cells after 12 hrs by MTT assay; assay type: cell-based; conditions: RBL-2H3, 12 h
Method in brief: (§1)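 MTT viability assay in RBL-2H3 cells grown to 70-80% confluence and then exposed to compound; untreated and ≤0.5% DMSO cultures served as controls. MTT stock 5 mg/mL was diluted 1:10 into medium 3 h before the end of exposure, then incubated 2 h at 37 °C. Formazan was dissolved in DMSO and read at 600 nm. Viability is given as % of control OD, ≥3 repeats, and IC50 was derived from this.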

[2] = Cytotoxicity against rat RBL2H3 cells at 200 uM after 12 hrs by MTT assay; assay type: cell-based; conditions: rbl-2h3, 12 h; method in brief: as §1
RBL-2H3 [3] = assay: Antiallergic activity in mIgE-DNP and DNP-BSA-stimulated rat RBL2H3 cells assessed as inhibition of beta-hexosaminidase release at 1 uM pretreated before mIgE-DNP challenge measured after 12 hrs relative to control; assay type: functional
Method in brief: (§2)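 RBL-2H3 cells (DMEM, 10% FBS) seeded at 1 × 10^5/well and left 4-6 h at 37 °C to adhere. Compound was added at final concentrations for various pretreatment times, then mIgE-DNP was added for 16 h. Cells were washed in Tyrode's buffer (pH 7.4, 1 mg/mL BSA) and challenged with DNP-BSA 1 µg/mL for 1 h at 37 °C. Supernatant was incubated with p-NAG in citrate pH 4.5 for 1 h at 37 °C and read at A405. Inhibition was calculated against Triton X-100 total-release and spontaneous-release controls.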

RBL-2H3 [4] = assay: Antiallergic activity in mIgE-DNP and DNP-BSA-stimulated rat RBL2H3 cells assessed as inhibition of beta-hexosaminidase release at 100 uM pretreated before mIgE-DNP challenge measured after 12 hrs; assay type: functional, cell-based; method in brief: as §2
RBL-2H3 [5] = assay: Antiallergic activity in mIgE-DNP and DNP-BSA-stimulated rat RBL2H3 cells assessed as inhibition of beta-hexosaminidase release at 200 uM pretreated before mIgE-DNP challenge measured after 12 hrs; assay type: functional, cell-based; method in brief: as §2
RBL-2H3 [6] = assay: Antiallergic activity in mIgE-DNP and DNP-BSA-stimulated rat RBL2H3 cells assessed as inhibition of beta-hexosaminidase release at 1 uM pretreated before mIgE-DNP challenge measured after 24 hrs relative to control; assay type: functional; method in brief: as §2
RBL-2H3 [7] = assay: Antiallergic activity in mIgE-DNP and DNP-BSA-stimulated rat RBL2H3 cells assessed as inhibition of beta-hexosaminidase release at 1 uM pretreated before mIgE-DNP challenge measured after 48 hrs relative to control; assay type: functional; method in brief: as §2
RBL-2H3 [8] = assay: Antiallergic activity in mIgE-DNP and DNP-BSA-stimulated rat RBL2H3 cells assessed as inhibition of beta-hexosaminidase release at 100 uM pretreated before mIgE-DNP challenge measured after 24 hrs relative to control; assay type: functional; method in brief: as §2
RBL-2H3 [9] = assay: Antiallergic activity in mIgE-DNP and DNP-BSA-stimulated rat RBL2H3 cells assessed as inhibition of beta-hexosaminidase release at 100 uM pretreated before mIgE-DNP challenge measured after 48 hrs relative to control; assay type: functional; method in brief: as §2
RBL-2H3 [10] = assay: Antiallergic activity in mIgE-DNP and DNP-BSA-stimulated rat RBL2H3 cells assessed as inhibition of beta-hexosaminidase release at 200 uM pretreated before mIgE-DNP challenge measured after 24 hrs relative to control; assay type: functional; method in brief: as §2
RBL-2H3 [11] = assay: Antiallergic activity in mIgE-DNP and DNP-BSA-stimulated rat RBL2H3 cells assessed as inhibition of beta-hexosaminidase release at 200 uM pretreated before mIgE-DNP challenge measured after 48 hrs relative to control; assay type: functional; method in brief: as §2
[12] = Cytotoxicity against rat RBL2H3 cells at 120 uM after 12 hrs by MTT assay; assay type: cell-based; conditions: rbl-2h3, 12 h; method in brief: as §1
RBL-2H3 [13] = assay: Antiallergic activity in mIgE-DNP and DNP-BSA-stimulated rat RBL2H3 cells assessed as inhibition of beta-hexosaminidase release at 200 uM pretreated before mIgE-DNP challenge; assay type: functional, cell-based; conditions: TDE = time-dependent effect; method in brief: as §2
RBL-2H3 [14] = assay: Antiallergic activity in mIgE-DNP and DNP-BSA-stimulated rat RBL2H3 cells assessed as inhibition of beta-hexosaminidase release pretreated before mIgE-DNP challenge measured after 12 to 48 hrs; assay type: functional, cell-based; method in brief: as §2

SMILES	IC50 [1]	Activity [2]	inhibition at 1 µM (RBL-2H3 [3])	inhibition (RBL-2H3 [4])	inhibition (RBL-2H3 [5])	inhibition at 1 µM (RBL-2H3 [6])	inhibition at 1 µM (RBL-2H3 [7])	inhibition (RBL-2H3 [8])	inhibition (RBL-2H3 [9])	inhibition (RBL-2H3 [10])	inhibition (RBL-2H3 [11])	Activity [12]	inhibition (RBL-2H3 [13])	inhibition (RBL-2H3 [14])
CCCCC[C@H](O)CC(=O)CCc1ccc(O)c(OC)c1 [GINGEROL]	185 µM	Toxic	60%	Active	Active	60%	60%	Active	Active	Active	Active			
CCCCCCCCC[C@H](O)CC(=O)CCc1ccc(O)c(OC)c1	112 µM		60%	Active	Active	60%	60%	Active	Active	Active	Active	Toxic		
CCCCC/C=C/C(=O)CCc1ccc(O)c(OC)c1 [SHOGAOL]	90.4 µM											Toxic		
COc1cc(CCC(=O)CC(O)CCc2ccc(O)c(OC)c2)ccc1O (stereo not drawn) [HEXAHYDROCURCUMIN]	152 µM	Toxic											tde	Dose-dependent effect
CCCCCC(=O)/C=C(O)/C=C/c1ccc(O)c(OC)c1	38.5 µM		60%	Active	Active	60%	60%	Active	Active	Active	Active			
